According to ChEMBL document CHEMBL3616436, “Synthesis, cytotoxicity and antimicrobial activity of thiourea derivatives incorporating 3-(trifluoromethyl)phenyl moiety” (Eur J Med Chem, 2015):
Values after ≈ are worked out from the molar mass of the structure shown. Active and inactive are the calls of the source. The calls are words filed in the database; no cut-off is given here.

Experiments:
[1] = Cytotoxicity against human MT4 cells; assay type: cell-based
[2] = tested on: Vesicular stomatitis virus; test: Antiviral activity against Vesicular stomatitis virus ATCC VR 1540 infected in African green monkey Vero 76 cells assessed as reduction of virus-plaque formation after 2 days by crystal violet staining; assay type: functional, organism-based; details: ATCC VR 1540, Vero, 48 h
[3] = tested on: Human immunodeficiency virus 1; test: Antiviral activity against HIV1 3B infected in human MT4 cells assessed as protection against virus-induced cytopathogenicity by MTT assay; assay type: functional, organism-based; details: Human immunodeficiency virus 1, 3B
[4] = Cytotoxicity against bovine MDBK cells assessed as cell viability after 48 to 96 hrs by MTT assay; assay type: cell-based, Bos taurus; details: cattle
[5] = Antiviral activity against Bovine viral diarrhea virus 1-NADL ATCC VR-534 infected in MDBK cells assessed as protection against virus-induced cytopathogenicity after 3 to 4 days by MTT assay; assay type: functional, cell-based; details: Bovine viral diarrhea virus isolates and strains, ATCC VR-534, MDBK
Summary of the method: (§1)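 Cells seeded in 96-well plates (BHK 5x10^4, MDBK 3x10^4 cells/well), grown overnight to confluence, infected at m.o.i. 0.01 (BHK for Reo-1, MDBK for BVDV); serial compound dilutions in maintenance medium with 0.5% inactivated FBS added after 1 h; viability by MTT after 3–4 days at 37°C; EC50 for 50% protection by linear regression.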

[6] = Cytotoxicity against BHK cells assessed as cell viability after 48 to 96 hrs by MTT assay; assay type: cell-based, Mesocricetus auratus; details: hamster
[7] = tested on: Yellow fever virus; test: Antiviral activity against Yellow fever virus 17D infected in BHK cells assessed as protection against virus-induced cytopathogenicity after 3 to 4 days by MTT assay; assay type: functional, cell-based
[8] = tested on: Mammalian orthoreovirus 1; test: Antiviral activity against Reovirus type-1 ATCC VR-214 infected in BHK cells assessed as protection against virus-induced cytopathogenicity after 3 to 4 days by MTT assay; assay type: functional, cell-based; details: Mammalian orthoreovirus 1, ATCC VR-214, BHK; summary of the method: as §1
[9] = Cytotoxicity against African green monkey Vero 76 cells assessed as cell viability after 48 to 96 hrs by crystal violet staining; assay type: cell-based; details: chlorocebus sabaeus
[10] = tested on: Coxsackievirus B5; test: Antiviral activity against Human coxsackievirus B5 ATCC VR-29 infected in African green monkey Vero 76 cells assessed as reduction of virus-plaque formation after 3 days by crystal violet staining; assay type: functional, organism-based; details: Enterovirus B, ATCC VR-29, Vero, 72 h
Summary of the method: (§2)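 Plaque reduction: Vero-76 at 2x10^5 cells/well grown to confluent monolayers, infected 2 h at 50–100 PFU/well; after removing unadsorbed virus, overlay of D-MEM, 1% inactivated FBS, 0.75% methylcellulose with or without serial compound dilutions; 3 days at 37°C, fixed and stained with crystal violet in 50% ethanol, plaques counted; EC50 by linear regression.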

[11] = tested on: Poliovirus 1; test: Antiviral activity against Poliovirus type 1 ATCC VR-1562 infected in African green monkey Vero 76 cells assessed as reduction of virus-plaque formation after 2 days by crystal violet staining; assay type: functional, organism-based; details: Enterovirus C, ATCC VR-1562, Vero, 48 h
[12] = tested on: Vaccinia virus; test: Antiviral activity against Human Vaccinia virus ATCC VR-1549 infected in African green monkey Vero 76 cells assessed as reduction of virus-plaque formation after 3 days by crystal violet staining; assay type: functional, organism-based; details: Orthopoxvirus vaccinia, ATCC VR-1549, Vero, 72 h
[13] = tested on: Human alphaherpesvirus 1; test: Antiviral activity against Human herpesvirus 1 KOS ATCC VR-1493 infected in African green monkey Vero 76 cells assessed as reduction of virus-plaque formation after 3 days by crystal violet staining; assay type: functional, organism-based; details: Human alphaherpesvirus 1, KOS ATCC VR1493, Vero, 72 h; summary of the method: as §2
[14] = tested on: CCRF-CEM; test: Cytotoxicity against human CCRF-CEM cells after 96 hrs by MTT assay; assay type: functional
Summary of the method: (§3)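 Leukaemia/lymphoma lines seeded at 1×10^5 cells/ml in RPMI-1640 with 10% FCS and penicillin/streptomycin; incubated with serial dilutions at 37°C, 5% CO2; viability by MTT after 96 h; value is concentration reducing proliferation by 50%, with untreated controls undergoing at least three rounds of multiplication.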

[15] = tested on: WIL2-NS; test: Cytotoxicity against human WIL2-NS cells after 96 hrs by MTT assay; assay type: functional; summary of the method: as §3
[16] = tested on: CCRF-SB; test: Cytotoxicity against human CCRF-SB cells after 96 hrs by MTT assay; assay type: functional; summary of the method: as §3
[17] = tested on: Staphylococcus aureus; test: Antimicrobial activity against Staphylococcus aureus NCTC 4163 at 400 ug after 18 hrs by disc-diffusion method; assay type: functional; details: NCTC 4163, 18 h, read-out: IZ
Summary of the method: (§4)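 Disc diffusion on Mueller-Hinton II agar per CLSI; 9 mm paper discs loaded with 400 µg compound from DMSO solution, dried, placed on agar; growth inhibition zone diameter read after 18 h at 35°C.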

[18] = tested on: Staphylococcus aureus; test: Antimicrobial activity against Staphylococcus aureus ATCC 25923 at 400 ug after 18 hrs by disc-diffusion method; assay type: functional; details: ATCC 25923, 18 h, read-out: IZ; summary of the method: as §4
[19] = tested on: Staphylococcus aureus; test: Antimicrobial activity against Staphylococcus aureus ATCC 6538 at 400 ug after 18 hrs by disc-diffusion method; assay type: functional; details: ATCC 6538, 18 h, read-out: IZ; summary of the method: as §4
[20] = tested on: Staphylococcus aureus; test: Antimicrobial activity against Staphylococcus aureus ATCC 29213 at 400 ug after 18 hrs by disc-diffusion method; assay type: functional; details: ATCC 29213, 18 h, read-out: IZ; summary of the method: as §4
[21] = tested on: Staphylococcus epidermidis; test: Antimicrobial activity against Staphylococcus epidermidis ATCC 12228 at 400 ug after 18 hrs by disc-diffusion method; assay type: functional; details: ATCC 12228, 18 h, read-out: IZ; summary of the method: as §4
[22] = tested on: Staphylococcus epidermidis; test: Antimicrobial activity against Staphylococcus epidermidis ATCC 35984 at 400 ug after 18 hrs by disc-diffusion method; assay type: functional; details: ATCC 35984, 18 h, read-out: IZ; summary of the method: as §4
[23] = tested on: Bacillus subtilis; test: Antimicrobial activity against Bacillus subtilis ATCC 6633 at 400 ug after 18 hrs by disc-diffusion method; assay type: functional; details: ATCC 6633, 18 h, read-out: IZ; summary of the method: as §4
[24] = tested on: Bacillus cereus; test: Antimicrobial activity against Bacillus cereus ATCC 11778 at 400 ug after 18 hrs by disc-diffusion method; assay type: functional; details: ATCC 11778, 18 h, read-out: IZ; summary of the method: as §4
[25] = tested on: Enterococcus hirae; test: Antimicrobial activity against Enterococcus hirae ATCC 10541 at 400 ug after 18 hrs by disc-diffusion method; assay type: functional; details: ATCC 10541, 18 h, read-out: IZ; summary of the method: as §4
[26] = tested on: Enterococcus faecalis; test: Antimicrobial activity against Enterococcus faecalis ATCC 29212 at 400 ug after 18 hrs by disc-diffusion method; assay type: functional; summary of the method: as §4
[27] = tested on: Micrococcus luteus; test: Antimicrobial activity against Micrococcus luteus ATCC 10240 at 400 ug after 18 hrs by disc-diffusion method; assay type: functional; details: ATCC 10240, 18 h, read-out: IZ; summary of the method: as §4
[28] = tested on: Micrococcus luteus; test: Antimicrobial activity against Micrococcus luteus ATCC 9341 at 400 ug after 18 hrs by disc-diffusion method; assay type: functional; details: ATCC 9341, 18 h, read-out: IZ; summary of the method: as §4
[29] = tested on: Proteus vulgaris; test: Antimicrobial activity against Proteus vulgaris NCTC 4635 at 400 ug after 18 hrs by disc-diffusion method; assay type: functional; summary of the method: as §4
[30] = tested on: Staphylococcus aureus; test: Antimicrobial activity against Staphylococcus aureus NCTC 4163 after 18 hrs by twofold serial microdilution method; assay type: functional; details: NCTC 4163, 18 h
[31] = tested on: Staphylococcus aureus; test: Antimicrobial activity against Staphylococcus aureus ATCC 25923 after 18 hrs by twofold serial microdilution method; assay type: functional; details: ATCC 25923, 18 h
[32] = tested on: Staphylococcus aureus; test: Antimicrobial activity against Staphylococcus aureus ATCC 6538 after 18 hrs by twofold serial microdilution method; assay type: functional; details: ATCC 6538, 18 h
[33] = tested on: Staphylococcus aureus; test: Antimicrobial activity against Staphylococcus aureus ATCC 29213 after 18 hrs by twofold serial microdilution method; assay type: functional; details: ATCC 29213, 18 h
[34] = tested on: Staphylococcus epidermidis; test: Antimicrobial activity against Staphylococcus epidermidis ATCC 12228 after 18 hrs by twofold serial microdilution method; assay type: functional; details: ATCC 12228, 18 h
[35] = tested on: Staphylococcus epidermidis; test: Antimicrobial activity against Staphylococcus epidermidis ATCC 35984 after 18 hrs by twofold serial microdilution method; assay type: functional; details: ATCC 35984, 18 h
[36] = tested on: Mycobacterium tuberculosis; test: Antimycobacterial activity against Mycobacterium tuberculosis H37Rv ATCC 25618; assay type: functional
Summary of the method: (§5)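 Classical test-tube successive-dilution method in Youmans' modification of Proskauer and Beck liquid medium with 10% bovine serum. Inoculum came from 14-day cultures. DMSO stock was 10 mg/mL, diluted geometrically in medium. Tubes were incubated at 37 °C. Concentrations tested were 3.1, 6.2, 12.5, 25, 50 and 100 µg/ml. MIC is the minimum concentration inhibiting growth relative to compound-free tubes.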

[37] = tested on: Mycobacterium tuberculosis; test: Antimycobacterial activity against drug-sensitive Mycobacterium tuberculosis Spec. 192; assay type: functional; summary of the method: as §5
[38] = tested on: Escherichia coli; test: Antimicrobial activity against Escherichia coli ATCC 10538 after 18 hrs by twofold serial microdilution method; assay type: functional, organism-based
[39] = tested on: Escherichia coli; test: Antimicrobial activity against Escherichia coli ATCC 25922 after 18 hrs by twofold serial microdilution method; assay type: functional, organism-based
[40] = tested on: Escherichia coli; test: Antimicrobial activity against Escherichia coli NCTC 8196 after 18 hrs by twofold serial microdilution method; assay type: functional, organism-based
[41] = tested on: Pseudomonas aeruginosa; test: Antimicrobial activity against Pseudomonas aeruginosa ATCC 15442 after 18 hrs by twofold serial microdilution method; assay type: functional, organism-based
[42] = tested on: Pseudomonas aeruginosa; test: Antimicrobial activity against Pseudomonas aeruginosa NCTC 6749 after 18 hrs by twofold serial microdilution method; assay type: functional, organism-based
[43] = tested on: Pseudomonas aeruginosa; test: Antimicrobial activity against Pseudomonas aeruginosa ATCC 27863 after 18 hrs by twofold serial microdilution method; assay type: functional, organism-based
[44] = tested on: Bordetella bronchiseptica; test: Antimicrobial activity against Bordetella bronchiseptica ATCC 4617 after 18 hrs by twofold serial microdilution method; assay type: functional, organism-based
[45] = tested on: Candida albicans; test: Antimicrobial activity against Candida albicans ATCC 10231 after 24 hrs by twofold serial microdilution method; assay type: functional, organism-based
[46] = tested on: Candida albicans; test: Antimicrobial activity against Candida albicans ATCC 90028 after 24 hrs by twofold serial microdilution method; assay type: functional, organism-based
[47] = tested on: Candida parapsilosis; test: Antimicrobial activity against Candida parapsilosis ATCC 22019 after 24 hrs by twofold serial microdilution method; assay type: functional, organism-based

SMILES | CC50 [1] [µM] | EC50 [2] [µM] | EC50 [3] [µM] | CC50 [4] [µM] | EC50 [5] [µM] | CC50 [6] [µM] | EC50 [7] [µM] | EC50 [8] [µM] | CC50 [9] [µM] | EC50 [10] [µM] | EC50 [11] [µM] | EC50 [12] [µM] | EC50 [13] [µM] | CC50 [14] [µM] | CC50 [15] [µM] | CC50 [16] [µM] | MIC [36] [µg/mL] | MIC [37] [µg/mL] | also measured
O=[N+]([O-])c1ccc(NC(=S)Nc2cccc(C(F)(F)F)c2)cc1 | 9.2 | > 10 | > 9.2 | 10 | > 10 | 9.5 | > 9.5 | > 9.5 | 10 | > 10 | > 10 | > 10 | > 10 | 8.7 | 9.4 | 8.2 | 50 (≈ 146 µM) | > 100 | zone of inhibition at 400 µg/disc [17]: 16 mm; zone of inhibition at 400 µg/disc [18]: 20 mm; zone of inhibition at 400 µg/disc [19]: 15 mm; zone of inhibition at 400 µg/disc [20]: 16 mm; zone of inhibition at 400 µg/disc [21]: 13 mm; zone of inhibition at 400 µg/disc [22]: 12 mm; zone of inhibition at 400 µg/disc [23]: 15 mm; zone of inhibition at 400 µg/disc [24]: 15 mm; zone of inhibition at 400 µg/disc [25]: 13 mm; inhibition zone (IZ) [26]: inactive; zone of inhibition at 400 µg/disc [27]: 13 mm; zone of inhibition at 400 µg/disc [28]: 13 mm; inhibition zone (IZ) [29]: inactive; MIC [30]: 128 µg/mL (≈ 375 µM); MIC [31]: 128 µg/mL (≈ 375 µM); MIC [32]: 64 µg/mL (≈ 188 µM); MIC [33]: 64 µg/mL (≈ 188 µM); MIC [34]: 64 µg/mL (≈ 188 µM); MIC [35]: 64 µg/mL (≈ 188 µM)
COc1cccc2c1C(=O)c1c(O)c3c(c(O)c1C2=O)C[C@@](O)(C(=O)CO)C[C@@H]3O[C@H]1C[C@H](N)[C@H](O)[C@H](C)O1 [DOXORUBICIN] |  |  |  |  |  |  |  |  |  |  |  |  |  | 0.02 | 0.02 | 0.03 |  |  | 
CCOC(=O)c1ccc(NC(=S)Nc2cccc(C(F)(F)F)c2)cc1 | 23 | > 71 | > 23 | 64 | > 64 | 50 | > 50 | > 50 | 71 | > 71 | > 71 | > 71 | > 71 |  |  |  | > 100 | > 100 | Activity [38]: inactive; Activity [39]: inactive; Activity [40]: inactive; Activity [41]: inactive; Activity [42]: inactive; Activity [43]: inactive; Activity [44]: inactive; Activity [45]: inactive; Activity [46]: inactive; Activity [47]: inactive
